Data on six molecules can be found in article PMC3251632 (Cancer research, 2011).

Entries after “also recorded” stand apart in the source; their conditions may differ.

One data set relates to Akt. The data set is described as follows: Akt phosphorylation in CFPAC cells. It counts as cell-based, human.
The test system of a further data set is CFPAC tumors. The data set is described as follows: Xenograft CFPAC tumor growth. It counts as in vivo, human tumor in nude mice. Particulars: daily treatment for one week, CFPAC-bearing nude mice, n = 12 per group. In a few lines:
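Female nu/nu mice, 8–12 weeks old, carried 2 × 10^6 CFPAC cells in the flank. Treatment began ~2 weeks after implantation (mean diameter ~6–7 mm) and was given daily for one week, n = 12 per group. Tumour growth was measured by caliper as mean diameter. Groups were compared by one-tailed Student's t test.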

In a further data set the test system is Panc02 cells. Nature of the data set: Caspase-3 activation. It counts as cell-based, mouse. Particulars: 10 μM, 24 h, flow cytometry. (In general: A flow cytometer gives signals particle by particle.)
The conditions of data set [1]: SW43 by itself, vs SV119; ref ([24]); cited from earlier work.
The subject of data set [2] is pancreatic cancer cell lines. The data set is described as follows: Killing capacity in additional pancreatic cancer cell lines in vitro. It counts as cell-based. Particulars: all cell lines under investigation; supplementary Fig. 3.
Data set [3] deals with Panc02 tumors. Nature of the data set: In vivo apoptosis in Panc02 tumors. The arrangement: species or system mouse (C57BL/6). Particulars: single i.p. dose (S2-Bim 400 μg), next day, n = 3. In a few lines: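 Female C57BL/6 mice, 8–12 weeks old, received 1 × 10^6 Panc02 cells subcutaneously in the right flank. At two weeks (mean tumour diameter ~5 mm) they got a single i.p. dose of 400 μg. Tumours were harvested 24 h later. For TUNEL, tumours were stained directly. For caspase-3, tumours were minced to 1 mm and digested 45 min in RPMI with 1 mg/mL collagenase and 0.1 mg/mL DNase, filtered, ACK-lysed, resuspended in PBS pH 7.4, fixed in 1% paraformaldehyde, and read by flow cytometry for activated caspase-3.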

The next data set concerns the target σ-2 receptor (Homo sapiens, UniProt Q5BJF2). The data set is described as follows: Competitive displacement of fluorescent sigma-2 ligand SW120. Format: binding, human (CFPAC cells). The note with it: compared to non-conjugated SV119; CFPAC cells.
Data set [4] has as its system Panc02 tumors. The data set is described as follows: Syngeneic Panc02 tumor growth and survival. Format: in vivo, mouse (C57BL/6). The note with it: C57BL/6 mice with Panc02 tumors; supplementary Fig. 4. In a few lines: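 Female C57BL/6 mice, 8–12 weeks old, carried 1 × 10^6 Panc02 cells in the flank. Dosing began ~2 weeks after implantation (mean diameter ~6–7 mm): i.p. every other day for two weeks, n = 12 per group. Mice were euthanised at tumour ulceration or a mean diameter of 15 mm. Survival was plotted as Kaplan-Meier curves and compared by log-rank test.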

The conditions of data set [5]: ref ([30]–[32]); cited from earlier work.

Chain of σ-2 receptor (Q5BJF2 whole entry): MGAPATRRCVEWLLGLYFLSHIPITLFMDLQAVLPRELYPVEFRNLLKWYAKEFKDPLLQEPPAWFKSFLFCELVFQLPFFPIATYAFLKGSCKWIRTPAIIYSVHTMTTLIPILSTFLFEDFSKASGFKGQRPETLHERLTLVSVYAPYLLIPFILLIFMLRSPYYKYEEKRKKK

For `COc1ccc(C)cc1NC(=O)OC1C[C@H]2CCC[C@@H](C1)N2CCCCCCN` (stereo partly drawn) [SV119], the “activation status of the two central kinases (Akt and p70 S6 kinase)” value in the data set on Akt (SV119 alone, 24 hours, also p70 S6 kinase (data not shown)) is “incapable of altering the activation status of these two central kinases”. Besides, the “tumor growth, CFPAC xenograft (in words)” value in the data set with CFPAC tumors is on record as “somewhat reduced tumor growth rate”.
For the molecule “LDPKLMKEEQMSQAQLFTRSFDDGL-OH [S2-CTMP-4]”, the “fold increase in apoptosis (caspase-3 induction) vs SV119 alone” value with Panc02 cells came to 1.3 fold. In addition, the “interference with Akt activation (phosphorylation)” value in the data set on Akt (CFPAC cells, 24 hours post-treatment) is reported as “capable of interfering with Akt activation”.
Turning to `COc1ccc(C)cc1NC(=O)OC1CC2CCCC(C1)N2CCCCCCCCCCN` (stereo not drawn) [SW43], the “cytotoxicity relative to SV119” value in data set [1] was “twice as cytotoxic by itself”.
EIWIAQEARRIGAEFNAYYAR-OH [S2-BimX]: the “potency / response of pancreatic cancer cell lines (in words)” value in data set [2] is on record as “virtually no activity in all cell lines tested; also recorded: complete loss of killing activity”. In addition, in the data set on Panc02 tumors [3], the “tumor cell apoptosis (activated caspase-3) in words” value was “only background signals”. At σ-2 receptor, the “displacement of SW120 (in words)” value is “displaced SW120 in a dose-dependent fashion”. In the data set with CFPAC tumors, the “tumor growth, CFPAC xenograft (in words)” value was “somewhat reduced tumor growth rate; also recorded: elicited SV119 baseline activity”. The “time by which all mice had died” value in the data set with Panc02 tumors [4] is given as 43 days post tumor inoculation.
Turning to `CC(C)=CCN1CC[C@]2(C)c3cc(O)ccc3C[C@H]1[C@H]2C` [(+)-pentazocine, reference compound], the “displacement of SW120 (in words)” value at σ-2 receptor is on record as “unable to compete off SW120”.
As for `CC1(C)CCC(c2ccc(Cl)cc2)=C(CN2CCN(c3ccc(C(=O)NS(=O)(=O)c4ccc(N[C@H](CCN5CCOCC5)CSc5ccccc5)c(S(=O)(=O)C(F)(F)F)c4)cc3)CC2)C1` [ABT-263], the “oral bioavailability (in words)” value in [5] is “orally bioavailable”.
